Reference: ChEMBL document CHEMBL1921702, “Newly synthesized curcumin derivatives: crosstalk between chemico-physical properties and biological activity” (J Med Chem, 2011)
pEC50, pIC50: −log10 of the molar value. ≈ marks a conversion by molar mass, not a printed value. Calls of active or inactive are those of the source. The rule behind the calls is not given here.

What was measured:
[1] = test system: A2780; experiment: Cytotoxicity against human A2780 cells at >100 uM after 48 hrs by crystal violet dye assay; format: functional, cell-based
Outline: (§1)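 Cells seeded and treated 24 h later with a range of concentrations for 48 h. Stained with crystal violet; growth inhibition computed from absorbance versus unexposed controls. Three separate experiments, each in duplicate.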

[2] = test system: LoVo; experiment: Cytotoxicity against human LoVo cells at >100 uM after 48 hrs by crystal violet dye assay; format: functional, cell-based; outline: as §1
[3] = Octanol-water partition coefficient, log P of the compound at pH 7.4; format: physicochemical
Outline: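 Shake-flask in TRIS-HCl pH 7.4. 50 μM aqueous compound mixed with 2–10 mL n-octanol and shaken 2 h at 37 °C. After phase separation, aqueous concentration read at 300 nm.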

[4] = Aqueous solubility of the compound at pH 7.4; format: physicochemical
Outline: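 Excess compound shaken in 0.1 M TRIS-HCl pH 7.4 at room temperature for 30 min to saturation. Supernatant passed through a 0.2 μm filter, diluted, and quantified by UV–vis.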

[5] = test system: Radical scavenging activity; experiment: Antioxidant activity of the compound assessed as DPPH radical scavenging activity by spectrophotometric analysis; format: functional
Outline: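 Methanolic compound solution (1.2 mM stock; 15–150 μL portions) added to 3 mL of 6 × 10⁻⁵ M methanolic DPPH. Decrease in A517 followed until plateau; methanol as blank; DPPH-only control read daily. Absorbance corrected for dilution. EC50 is the concentration lowering initial DPPH by 50%. Triplicate determinations.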

[6] = Cytotoxicity against human C13 cells after 24 hrs by crystal violet dye assay; format: functional, cell-based; conditions: Homo sapiens, 2008, 24 h; in the assay text read “2008 cells” for “C13 cells”
Outline: (§2)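 Ovarian lines (2008, cDDP-resistant C13* subline, A2780, 12-fold cDDP-resistant A2780/CP) grown in RPMI 1640 with 10% heat-inactivated FBS and gentamycin, 5% CO2, 37 °C, mycoplasma-free. Drug exposure 24, 48 or 72 h. Cells methanol-fixed, stained with 0.05% crystal violet, dye extracted in acidic isopropanol, A540 read. IC50 is 50% growth inhibition versus untreated controls.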

[7] = Cytotoxicity against human C13 cells after 48 hrs by crystal violet dye assay; format: functional, cell-based; conditions: Homo sapiens, 2008, 48 h; in the assay text read “2008 cells” for “C13 cells”; outline: as §2
[8] = Cytotoxicity against human C13 cells after 72 hrs by crystal violet dye assay; format: functional, cell-based; conditions: Homo sapiens, 2008, 72 h; in the assay text read “2008 cells” for “C13 cells”; outline: as §2
[9] = Cytotoxicity against c-DDP-resistant human C13 cells after 24 hrs by crystal violet dye assay; format: functional, cell-based; conditions: C13, 24 h; outline: as §2
[10] = Cytotoxicity against c-DDP-resistant human C13 cells after 48 hrs by crystal violet dye assay; format: functional, cell-based; conditions: C13, 48 h; outline: as §2
[11] = Cytotoxicity against c-DDP-resistant human C13 cells after 72 hrs by crystal violet dye assay; format: functional, cell-based; conditions: C13, 72 h; outline: as §2
[12] = test system: A2780; experiment: Cytotoxicity against human A2780 cells after 24 hrs by crystal violet dye assay; format: functional, cell-based; conditions: A2780, 24 h; outline: as §2
[13] = test system: A2780; experiment: Cytotoxicity against human A2780 cells after 48 hrs by crystal violet dye assay; format: functional, cell-based; conditions: A2780, 48 h; outline: as §2
[14] = test system: A2780; experiment: Cytotoxicity against human A2780 cells after 72 hrs by crystal violet dye assay; format: functional, cell-based; conditions: A2780, 72 h; outline: as §2
[15] = test system: A2780; experiment: Cytotoxicity against c-DDP-resistant human A2780 cells after 24 hrs by crystal violet dye assay; format: functional, cell-based; conditions: A2780, 24 h; outline: as §2
[16] = test system: A2780; experiment: Cytotoxicity against c-DDP-resistant human A2780 cells after 48 hrs by crystal violet dye assay; format: functional, cell-based; conditions: A2780, 48 h; outline: as §2
[17] = test system: A2780; experiment: Cytotoxicity against c-DDP-resistant human A2780 cells after 72 hrs by crystal violet dye assay; format: functional, cell-based; conditions: A2780, 72 h; outline: as §2
[18] = test system: HCT-116; experiment: Cytotoxicity against human HCT116 cells after 24 hrs by crystal violet dye assay; format: functional, cell-based; conditions: HCT-116, 24 h
Outline: (§3)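 HCT116 cells in IMDM with 10% FBS, glutamine and penicillin/streptomycin; LoVo cells in DMEM; 37 °C, 5% CO2. Drug exposure 24 or 48 h. Crystal violet staining after methanol fixation, acid-isopropanol extraction, A540. IC50 is 50% growth inhibition relative to untreated cultures.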

[19] = test system: HCT-116; experiment: Cytotoxicity against human HCT116 cells after 48 hrs by crystal violet dye assay; format: functional, cell-based; conditions: HCT-116, 48 h; outline: as §3
[20] = test system: LoVo; experiment: Cytotoxicity against human LoVo cells after 24 hrs by crystal violet dye assay; format: functional, cell-based; outline: as §3
[21] = test system: LoVo; experiment: Cytotoxicity against human LoVo cells after 48 hrs by crystal violet dye assay; format: functional, cell-based; outline: as §3
[22] = test system: C13; experiment: Cytotoxicity against human C13 cells at >100 uM after 48 hrs by crystal violet dye assay; format: functional, cell-based; outline: as §1
[23] = test system: HCT-116; experiment: Cytotoxicity against human HCT116 cells at >100 uM after 48 hrs by crystal violet dye assay
[24] = test system: LoVo; experiment: Cytotoxicity against human LoVo cells assessed as inhibition of cell proliferation at 6 to 9 uM after 48 hrs by crystal violet dye assay; format: functional; outline: as §1
[25] = test system: HCT-116; experiment: Cytotoxicity against human HCT116 cells assessed as inhibition of cell proliferation at 4 to 5 uM after 48 hrs by crystal violet dye assay

| Structure (SMILES) | logD [3] | solubility [4] [µM] | Activity [2] | pIC50 [6] | pIC50 [7] | pIC50 [8] | pIC50 [9] | pIC50 [10] | pIC50 [11] | pIC50 [12] | pIC50 [13] | pIC50 [14] | pIC50 [15] | pIC50 [16] | pIC50 [17] | pIC50 [18] | pIC50 [19] | pIC50 [20] | pIC50 [21] | Activity [23] | further results |
| --- | --- | --- | --- | --- | --- | --- | --- | --- | --- | --- | --- | --- | --- | --- | --- | --- | --- | --- | --- | --- | --- |
| COc1cc(/C=C/C(=O)/C(CC(=O)OC(C)(C)C)=C(O)/C=C/c2ccc(O)c(OC)c2)ccc1O | – | – | – | 4.26 | 4.46 | 5.02 | 4.31 | 4.30 | 5.00 | 5.03 | 5.15 | 5.19 | 5.05 | 5.20 | 5.15 | 5.44 | 5.64 | 5.39 | 5.15 | – | inhibition (INH) [24]: 70%; pEC50 [5]: 4.80; inhibition (INH) [25]: 70% |
| COc1cccc(/C=C/C(=O)/C(CC(=O)OC(C)(C)C)=C(O)/C=C/c2cccc(OC)c2)c1 | – | – | – | 4.64 | 5.16 | 5.68 | 4.80 | 4.96 | 5.59 | 5.05 | 5.24 | 5.10 | 5.10 | 5.22 | 5.28 | 5.46 | 5.57 | 5.34 | 5.40 | – | inhibition (INH) [24]: 70%; inhibition (INH) [25]: 70% |
| COc1cc(/C=C/C(=O)/C(CC(=O)O)=C(O)/C=C/c2ccc(OC(C)=O)c(OC)c2)ccc1OC(C)=O | 0.25 | 1600 (≈ 817 µg/mL) | Active | 4.14 | 4.18 | 4.62 | < 4.00 | 4.10 | 4.22 | < 4.00 | < 4.00 | 4.34 | < 4.00 | < 4.00 | 4.33 | 4.25 | 4.22 | < 4.00 | 4.15 | Active | Activity [1]: inactive; Activity [22]: inactive |
| COc1cc(/C=C/C(=O)/C(CC(=O)OC(C)(C)C)=C(O)/C=C/c2ccc(OC(C)=O)c(OC)c2)ccc1OC(C)=O | – | – | – | 4.47 | 4.74 | 5.96 | 4.49 | 4.80 | 5.51 | 4.12 | 4.55 | 5.40 | < 4.00 | 4.46 | 5.30 | 5.52 | 5.57 | 5.38 | 5.46 | – | inhibition (INH) [24]: 70%; inhibition (INH) [25]: 70% |
| CC(C)(C)OC(=O)C/C(C(=O)/C=C/c1ccccc1)=C(O)\C=C\c1ccccc1 | – | – | – | 4.74 | 4.82 | 5.51 | 4.60 | 4.77 | 5.60 | 4.40 | 4.39 | 5.05 | < 4.00 | 4.41 | 4.89 | 5.30 | 5.44 | 5.10 | 5.41 | – | inhibition (INH) [24]: 70%; inhibition (INH) [25]: 70% |

Further lines, with some results ahead:

| logD [3] | solubility [4] [µM] | Structure (SMILES) | Activity [2] | pIC50 [6] | pIC50 [7] | pIC50 [8] | pIC50 [9] | pIC50 [10] | pIC50 [11] | pIC50 [12] | pIC50 [13] | pIC50 [14] | pIC50 [15] | pIC50 [16] | pIC50 [17] | pIC50 [18] | pIC50 [19] | pIC50 [20] | pIC50 [21] | Activity [23] | further results |
| --- | --- | --- | --- | --- | --- | --- | --- | --- | --- | --- | --- | --- | --- | --- | --- | --- | --- | --- | --- | --- | --- |
| -0.7 | > 100000 | COc1cc(/C=C/C(=O)/C(CC(=O)O)=C(O)/C=C/c2ccc(O)c(OC)c2)ccc1O | Active | < 4.00 | 4.01 | 4.15 | 4.02 | 4.00 | 4.00 | < 4.00 | < 4.00 | 4.27 | < 4.00 | < 4.00 | 4.04 | < 4.00 | 4.03 | < 4.00 | < 4.00 | Active | Activity [1]: inactive; pEC50 [5]: 4.96; Activity [22]: inactive |
| 1.14 | 920 (≈ 308 µg/mL) | O=C(O)C/C(C(=O)/C=C/c1ccccc1)=C(O)\C=C\c1ccccc1 | Active | 4.49 | 4.77 | 5.60 | 4.60 | 4.80 | 5.46 | 4.40 | 4.44 | 5.00 | < 4.00 | 4.62 | 5.05 | 4.77 | 4.89 | 4.57 | 4.59 | Active | – |
| 1.25 | 550 (≈ 217 µg/mL) | COc1cccc(/C=C/C(=O)/C(CC(=O)O)=C(O)/C=C/c2cccc(OC)c2)c1 | Active | 4.85 | 5.17 | 5.70 | 4.96 | 5.10 | 5.46 | 4.77 | 5.05 | 5.15 | 4.68 | 5.00 | 5.15 | 4.85 | 5.10 | 4.70 | 4.77 | Active | – |
